According to ChEMBL document CHEMBL1126860, “Efficient inhibition of human leukocyte elastase and cathepsin G by saccharin derivatives” (J Med Chem, 1993):
The source made the active and inactive calls. The rule behind the calls is not given here.

Biological target: T1, Neutrophil elastase (Homo sapiens) (UniProt P08246)
T1 sequence (whole entry): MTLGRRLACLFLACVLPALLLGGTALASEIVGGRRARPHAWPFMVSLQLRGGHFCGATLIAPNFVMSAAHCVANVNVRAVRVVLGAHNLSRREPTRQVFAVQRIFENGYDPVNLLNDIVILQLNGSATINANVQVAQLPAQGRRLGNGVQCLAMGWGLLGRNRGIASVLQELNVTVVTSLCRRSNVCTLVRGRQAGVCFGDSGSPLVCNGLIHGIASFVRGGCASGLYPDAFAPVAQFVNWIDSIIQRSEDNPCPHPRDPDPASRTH
Test: Apparent second-order inactivation rate constant was evaluated against human leukocyte Elastase
Assay type: functional

| K obs / 1 1/Ms | SMILES |
| --- | --- |
| 40 | O=C1c2ccccc2S(=O)(=O)N1Cn1ccnc1 |
| 2240 | O=C(/C=C/c1ccccc1)OCN1C(=O)c2ccccc2S1(=O)=O |
| 140 | CC(=O)OCN1C(=O)c2ccccc2S1(=O)=O |
| 8390 | O=C(/C=C/Sc1ccccc1)OCN1C(=O)c2ccccc2S1(=O)=O |
| 1790 | O=C(CSc1ccccc1)OCN1C(=O)c2ccccc2S1(=O)=O |

Further lines, the compound ahead of its results:

| SMILES | K obs / 1 1/Ms |
| --- | --- |
| O=C1c2ccccc2S(=O)(=O)N1CF | 4750 |
| O=C(C[S+]([O-])c1ccccc1)OCN1C(=O)c2ccccc2S1(=O)=O (stereo unspecified) | 800 |
| O=C(CS(=O)(=O)c1ccccc1)OCN1C(=O)c2ccccc2S1(=O)=O | 780 |
| O=C(/C=C\Sc1ccccc1)OCN1C(=O)c2ccccc2S1(=O)=O | 5700 |
| O=C(CCc1ccccc1)OCN1C(=O)c2ccccc2S1(=O)=O | 2280 |

Biological target: T1, Neutrophil elastase (Homo sapiens)
Test: Apparent second-order inactivation rate constant was evaluated against human leukocyte Elastase; Inactive
Assay type: functional
Outline: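 Incubation method: human leukocyte elastase (300 nM) with inhibitor in 0.1 M HEPES, pH 7.25, 1% DMSO. Aliquots withdrawn periodically and assayed for residual activity with methoxysuccinyl-Ala-Ala-Pro-Val p-nitroanilide. Pseudo-first-order k_obs taken from slopes of ln(Et/Eo) versus time, then expressed as k_obs/[I] (M⁻¹ s⁻¹). Kinetics analysed by the Kitz–Wilson method.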

| K obs / 1 1/Ms | SMILES |
| --- | --- |
| inactive | O=C1c2ccccc2S(=O)(=O)N1CO |
